INS-1E GSIS act: primary screen for activators of insulin secretion dependent on glucose, INS-1E cells, GLuc reporter luminescence. INS-1E GLuc reporter insulin secretion, 2-3 h. activation, % at 16.6 µM. 370,000 tested, 0.61% active;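 active = lowest replicate activation of at least 40%, so every replicate reaches that level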;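 note: 0% = median of neutral control wells and 100% = median of IBMX positive control wells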
MLL AF4-AF9 inh: inhibitors of human MLL-AF4/AF9 interaction; AlphaScreen, biotin-AF4 peptide binding to FLAG-AF9; inhibition, % at 10 µM; 350,000 tested, 0.47% active; AID 651704;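 active = every replicate reaching a set inhibition limit, whatever the replicate mean, cut at about 25% in these data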;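 note: 0% = plate neutral control median and 100% = total signal loss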
RAD54 branch: RAD54 (human) branch migration inhibition | Q92698 | RAD54 Holliday junction branch migration, FAM/BHQ fluorescence | inhibition, % at 10.4 µM | 360,000 tested, 0.14% active | AID 602329;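 active = mean normalized replicate activity at least 40 and at least half of replicates scoring 40 or more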;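 note: 0% = median of neutral control wells and 100% = median of positive control wells; inhibitors cause a drop in the FAM fluorescence signal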
RAD52 anneal inh: inhibitors of human RAD52 DNA annealing; 360,000 tested, 0.46% active; AID 651710; inhibition, % at 18.7 µM; recombinant RAD52 DNA annealing, FRET fluorescence;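 active = every replicate showing at least 50% inhibition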
S100A4 inh HTS: S100A4-myosin IIA interaction inhibition; 360,000 tested, 0.14% active; inhibition, % at 10.7 µM; P26447; S100A4/TAMRA-MyoIIA peptide fluorescence polarization;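 active = mean inhibition of at least 70% across replicates, with every replicate also reaching that level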
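Compound dosing: one dose per compound; test system: human S100A4 monomer with TAMRA-labelled myosin IIA peptide; probe or stimulus: TAMRA-labelled myosin IIA heavy-chain peptide probe, 5 nM; medium: HEPES buffer with Ca2+, pH 7.2; schedule: 5 min incubation before reading; benchmarks: neutral control DMSO, positive control TFP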
* hit, by the source's call; . = no result shown; ! = a repeat was not active. An excerpt weighted towards active compounds, which were near 1.3% of everything screened.

SMILES	INS-1E GSIS act	MLL AF4-AF9 inh	RAD54 branch	RAD52 anneal inh	S100A4 inh HTS
CCOC(=O)c1c(-n2cnnn2)sc2c1CCCC2	60*	-1	.	1	3
COc1ccc(-c2cnc3c(NC(C)=O)cc(-c4cccc(C(=O)NCCO)c4)cn23)cc1OC	.	-3	5	0	-3
O=C(Nc1cccc(Cl)c1)Nc1nc(-c2ccc(Cl)cc2)cs1	128*	.	.	.	.
O=C(C[C@H]1C=C[C@H](NS(=O)(=O)c2ccccc2F)[C@@H](CO)O1)NCCCN1CCOCC1	-1	-1	8	6	-1
CC1CCN(S(=O)(=O)c2cnc(Cl)c(Br)c2)CC1	11	27*	.	-17	0
Clc1ccc(CN2CCCCCC2)cc1	14	-3	-16	-1	1
O=C(NCC1CCCCC1)[C@H]1[C@H](CO)[C@H]2Cn3c(ccc(-c4cccnc4)c3=O)[C@@H]1N2	1	-1	.	-3	5
NC(=O)N(CCC(=O)O)c1ccccc1	4	.	.	.	.
COCCCn1c(=S)[nH]c2sc3c(c2c1=O)CCCC3	-1	-1	0	-33	0
CCOc1ccc(CCNC(=O)COC(=O)c2ccccc2O)cc1OCC	14	0	-6	-6	-1
OC(CNCCc1ccc(C(F)(F)F)cc1)COc1cccc2ccccc12 (centres undefined)	506*	.	.	.	.
O=C1C(NS(=O)(=O)c2cccs2)=C(N2CCN(Cc3ccccc3)CC2)C(=O)c2ccccc21	0	54*	.	-3	-10
CC1CN(c2cc(=O)n(-c3ccccc3)c(=O)[nH]2)CC(C)O1 (centres undefined)	.	-2	8	-14	-1
OCCCNc1nc(-c2ccc(Cl)cc2)nc2ccccc12	58*	7	19	0	-3
COc1cccc(S(=O)(=O)N2C[C@@H]3N[C@H](C2)C3c2ccc(/C=C/c3ccccc3)cc2)c1 (some centres undefined)	34	-2	.	58*!	-5
FC(F)Oc1ccc(C2=Nn3c(nnc3-c3ccccc3Cl)SC2)cc1OCC1CC1	10	-1	-1	-10	2
CCOc1ccc(C(=O)NC(=S)Nc2ccc(NC(=O)c3ccco3)cc2)cc1[N+](=O)[O-]	43*	.	.	.	.
CCOc1ccc(CCNC(=O)COC(=O)COc2ccc(Cl)cc2)cc1OCC	45*	3	.	-17	3
COc1cc(NC(=O)c2ccccc2Cl)c2ncccc2c1	21	0	7	-11	-2
O=S(=O)(c1cc(C(F)(F)F)ccc1Cl)N1CCN(Cc2ccc(OCCO)cc2)CC1	.	3	-5	-10	-5
C[C@H]1CN([C@@H](C)CO)S(=O)(=O)c2ccc(-c3ccc(C(=O)N(C)C)cc3)cc2O[C@H]1CN(C)C(=O)Cc1ccccn1	-3	-3	-3	11	0
Cc1[nH]c2ccccc2c1N=Nc1ccc(F)cc1	-14	30*	.	-11	-1
COc1ccc(S(=O)(=O)N2CCCCN3[C@@H](CO)[C@@H](c4ccc(C5=CCCCC5)cc4)[C@@H]3C2)cc1	.	3	-12	50*	1
COc1ccc(S(=O)(=O)Nc2cccc(-c3ccc4nncn4n3)c2)cc1F	42*	1	.	-2	4
